# Assay outcomes from PubChem.
# Sampled rows, rich in hits. Any-hit rate of the full collection: about 1.6%.
# UHRF1 MBD2 ctr = blocks human UHRF1 binding to methylated DNA; actives 0.75% (n = 370,000); Q96T88; UHRF1 binding to methylated oligo, TR-FRET; AID 687016; inhibition, % at 4.4 µM; in the data active means inhibition above about 21%;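 further: UHRF1 SRA domain binding a hemimethylated CpG hairpin DNA probe; 0% = median of test compound wells and 100% = reference inhibitor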
# LEDGF integ inh = blocks HIV-1 LEDGF/p75-dependent DNA integration. TR-FRET IN-LEDGF/p75 DNA integration, Eu/Cy5. actives 0.64% (n = 370,000). inhibition, % at 3.7 µM;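 active means inhibition above the screen-wide mean plus 3 SD, cut at about 13% in these data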;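 further: signal is the Cy5 over europium emission ratio at 671 and 618 nm; 0% = plate median of compound wells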
# TDP2 inh = TDP2 (human) inhibition, absorbance primary screen; O95551; actives 0.34% (n = 370,000); inhibition, % at 12.8 µM; recombinant TDP2, T5PNP hydrolysis, p-nitrophenol absorbance 415 nm;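 active means inhibition above the mean of all tested compounds plus 3 SD, set per campaign, cut at about 25% in these data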;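 further: 0% = DMSO with enzyme and 100% = buffer with substrate but no TDP2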
#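 test system = human TDP2 enzyme | input = TDP2 enzyme at 120 nM final | medium = 50 mM Tris-HCl pH 7.5 with Mg2+, KCl, DTT, BSA | also added = T5PNP substrate, 5 mM | times = 2 h at 37 °C | technique = epi absorbance | benchmarks = high control without enzyme, low control DMSO plus TDP2 | replication = each compound tested once, singlicate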
# MBD2 DNA inh = MBD2-methylated oligo binding inhibition | TR-FRET, MBD2 binding to methylated oligonucleotide | actives 0.31% (n = 370,000) | inhibition, % at 4.4 µM | AID 686964 | Q9UBB5; in the data active means inhibition above about 13%
# Target sequence (Q9UBB5 whole entry, looked up): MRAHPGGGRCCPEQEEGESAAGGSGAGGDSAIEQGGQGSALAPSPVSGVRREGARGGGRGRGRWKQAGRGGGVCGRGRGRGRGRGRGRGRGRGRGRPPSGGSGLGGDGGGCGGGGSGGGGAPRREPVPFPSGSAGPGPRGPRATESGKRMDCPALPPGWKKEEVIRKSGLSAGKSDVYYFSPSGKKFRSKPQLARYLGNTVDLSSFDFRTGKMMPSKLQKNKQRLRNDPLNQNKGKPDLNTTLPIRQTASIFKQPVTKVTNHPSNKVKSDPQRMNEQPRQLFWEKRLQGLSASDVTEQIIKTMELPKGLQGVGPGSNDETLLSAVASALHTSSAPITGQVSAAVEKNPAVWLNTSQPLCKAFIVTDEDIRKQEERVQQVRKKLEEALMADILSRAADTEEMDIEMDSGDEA
# The depositor's hits bear a star.
SMILES,UHRF1 MBD2 ctr,LEDGF integ inh,TDP2 inh,MBD2 DNA inh
CCCCCc1ccc(-c2n[nH]c(=O)c3ccccc23)cc1,1.0,-4.1,-6.1,6.8
O=C(NC(Cc1ccccc1)C(=O)O)/C(=C\c1ccc(Cl)cc1)NC(=O)c1ccccc1 (configuration not stated),28.0*,-3.0,-5.4,-2.5
Cn1nc(Cc2n[nH]c(=S)n2C)c2ccccc2c1=O,56.1*,-4.8,0.8,0.5
CN(C)S(=O)(=O)c1cccc(C(=O)OCC(=O)Nc2ccccc2OC(F)F)c1,6.1,1.0,-3.3,3.7
O=C(N/N=C/c1cc2c(cc1Cl)OCO2)c1cccc(Br)c1,38.9*,-1.2,5.6,2.0
O=C(Nc1ccc(F)cc1)OCc1cn(Cc2ccccc2F)nn1,2.1,-0.7,4.5,-2.3
CC(c1ccco1)N(C(=O)c1ccccc1NS(=O)(=O)c1cc([N+](=O)[O-])ccc1Cl)c1ccccn1 (configuration not stated),26.2*,4.3,2.7,6.0
O=[N+]([O-])c1ccccc1S(=O)(=O)N1CCSCC1,66.0*,1.7,9.0,0.7
CCOc1cccc(/C=N\NC(=O)Cc2cccs2)c1O,-1.1,-7.4,4.0,1.6
O=C(Nc1ccc(F)c(F)c1)C1CCN(S(=O)(=O)c2cccs2)CC1,31.0*,-8.5,-9.5,3.8
CCN(CC)S(=O)(=O)c1ccc(Cl)c(C(=O)Nc2cc(C)nn2-c2ccccc2)c1,65.3*,2.6,0.3,0.0
CC(C)C[C@@H]1O[C@H](CCc2ccccc2)CC2=C1C(=O)OC(C)(C)O2,0.1,-1.4,-6.6,0.3
CN(Cc1ccccc1)S(=O)(=O)c1cccc(C(=O)OCc2ccccc2)c1,-0.2,2.4,3.6,-3.2
COc1ccccc1NS(=O)(=O)c1cccc(C(=O)N2CCCC2)c1,43.4*,-7.5,6.7,1.4
COc1ccc(CN2C[C@@]3(O)CC[C@@H](O)[C@@H](OC)[C@@H]3[C@@]2(C)[C@H](O)CC=C(C)C)cc1,-4.3,-0.5,9.4,4.3
Cc1ccc(CSc2nnc(-c3n[nH]c4c3CCC4)n2N)cc1,1.0,-3.0,14.1,4.5
COc1cc(OC)c2ccc(=O)oc2c1C(CCN1CCOCC1)c1ccc2c(c1)OCO2 (configuration not stated),25.8*,0.6,-2.5,4.3
C#CCN(C(=O)CC1C(=O)NCCN1C/C=C/c1ccccc1)C1CCCCC1 (configuration not stated),43.8*,-3.5,-5.0,-0.3
CCOC(=O)c1cc(-c2ccc(N3CCOCC3)cc2)nn1-c1ccccc1,4.9,-1.1,6.1,3.5
CCn1c(=O)n(CC)c2cc(N3CCCC3)c(NC(=O)c3ccccc3C)cc21,22.9*,-0.7,-1.3,9.0
COC(=O)c1cc(-c2ccc(C(C)(C)C)cc2)c(=O)n2c1CCC2,-0.3,3.5,-6.2,-3.9
O[C@@H](Cc1ccccc1)[C@@H](/C=C/c1ccccc1)N(Cc1ccccc1)Cc1ccccc1,0.1,0.9,6.8,-0.5
COc1cc2c(cc1OC)CN(c1nc(CN3CCCC3)nc3sc(C)c(C)c13)CC2,33.9*,-3.8,9.0,3.5
Cc1ccc(NC(=O)CS(=O)CC(=O)Nc2ccccc2-c2ccc(C)o2)cc1 (configuration not stated),-3.2,-1.1,1.7,-6.2
O=C(OCn1nnc2ccccc2c1=O)c1ccc(F)c(S(=O)(=O)N2CCOCC2)c1,73.1*,1.7,5.9,1.7
SMILES,UHRF1 MBD2 ctr,LEDGF integ inh,TDP2 inh,MBD2 DNA inh
CCOC(=O)c1sc2nc(C)nc(NCCc3ccccn3)c2c1C,68.7*,2.6,4.3,-5.7
CC(C)N1CCC(C)(C(=O)Nc2cccc(Oc3ccccc3)c2)C1 (configuration not stated),30.7*,-2.8,5.2,-0.7
COc1ccc(OC)c(NC(=O)COC(=O)CCS(=O)(=O)c2ccc(Cl)cc2)c1,20.9*,4.6,-10.5,3.5
O=C(Nc1ccc2ncccc2c1)c1cc(-c2ccc(Cl)cc2)nc2ccccc12,0.1,0.0,-8.2,3.1
O=C(NCCN1CCCCC1)Nc1ccccc1F,-0.6,-1.6,17.9,-2.2
CCOc1ccc(/C=C2/SC(=S)N(n3c(C)ccc3C)C2=O)cc1,-1.2,-3.6,-1.1,-2.5
CC(C)(C)C1CCC(=O)N(CCSc2ccccc2)CC1 (configuration not stated),5.0,6.8,-13.6,-3.4
O=C(NCCc1c[nH]c2ccccc12)OCc1cn(Cc2cccc(F)c2)nn1,0.1,-2.0,-2.8,3.9
Cc1oc(-c2ccc(Cl)cc2)cc1-c1nn2c(-c3ccoc3C)nnc2s1,23.4*,28.8*,18.4,7.1
CCOC(=O)N1Cc2cc3ccccc3nc2C1,-6.0,6.2,-0.5,-1.9
CSc1ncccc1C(=O)OCC(=O)N1CCN(S(=O)(=O)c2ccc(C)cc2C)CC1,-0.3,-2.1,1.0,-1.7
CCCC1CCC2(CCCN2CCOC(=O)Nc2ccc(F)cc2)CC1 (configuration not stated),-1.1,0.7,-7.0,-0.7
O=C(Nc1ccc2c(c1)OCCO2)c1ccc2ccccc2n1,22.0*,-2.0,-4.5,-6.1
Cc1ccc(S(=O)(=O)NC(=O)ON=Cc2ccc3c(c2)OCO3)cc1,-0.7,-1.7,1.9,-3.9
O=C(CSc1ccc(-c2cccs2)nn1)c1cccs1,23.0*,0.1,6.5,9.0
N#Cc1sc2nc(C3CC3)cc(-c3ccccc3)c2c1N,-0.8,1.4,-0.8,-3.6
COCCNC(=O)C1CCC(=O)N(c2ccc(OC)cc2)C1c1ccc(OC)c(OC)c1 (configuration not stated),22.6*,4.7,15.0,7.7
Nc1cccnc1Sc1ccc(Cl)cc1,-0.4,-2.0,-1.1,-3.3
Cc1ccccc1N(C(=O)c1snc(C(N)=O)c1N)C(C(=O)NC1CCCCC1)c1ccc(O)cc1 (configuration not stated),49.5*,-0.9,-7.2,-5.7
CC(C)(C)Nc1nc(C(N)=O)nc(N2CCOCC2)n1,1.6,4.8,-10.8,-0.9
CN(C)c1ccc(N=Nc2ccc(C(=O)O)cc2)cc1,29.4*,2.5,10.5,-0.4
CC(C)(N[C@@H](Cc1ccccc1)C(=O)NCCc1c[nH]c2ccccc12)C(=O)NC1CCCCC1,1.0,-1.3,-0.9,-2.4
Cc1c(N=C2C=C(Br)C(=O)C(Br)=C2)c(=O)n(-c2ccccc2)n1C,55.7*,56.7*,61.1*,18.5*
COc1ccc(C=NNC(=O)c2cc(-c3ccc(C)c(C)c3)n[nH]2)cc1OCc1ccccc1,-1.7,9.2,-12.2,-0.9
CCOC(=O)CSc1nnc(-c2cc(OC)c(OC)c(OC)c2)o1,1.8,-0.9,2.6,2.5
